The values that follow come from ChEMBL document CHEMBL2440107, “Quinazolino linked 4β-amidopodophyllotoxin conjugates regulate angiogenic pathway and control breast cancer cell proliferation” (Bioorg Med Chem, 2013).

The test system of series [1] is MCF7. The series is described as follows: Cell cycle arrest in human MCF7 cells assessed as accumulation at G0 phase at 4 uM after 24 hrs by propidium iodide staining-based flow cytometric analysis (reference value: 3%). The format is functional.
Series [2] deals with MCF7. The series is described as follows: Antiangiogenic activity in human MCF7 cells assessed as downregulation of VEGF-A protein expression at 4 uM after 24 hrs by Western blotting analysis. The format is functional, cell-based. (Immunoblotting shows a protein as a band on a membrane.)
The subject of series [3] is MCF7. The series is described as follows: Antiangiogenic activity in human MCF7 cells assessed as downregulation of AKT phosphorylation at Ser473 at 4 uM after 24 hrs by Western blotting analysis. The format is functional, cell-based.
The subject of series [4] is MCF7. Nature of the series: Cell cycle arrest in human MCF7 cells assessed as accumulation at S phase at 4 uM after 24 hrs by propidium iodide staining-based flow cytometric analysis (reference value: 5%). The format is functional.
Series [5] concerns MCF7. The series is described as follows: Antimitotic activity in human MCF7 cells assessed as upregulation of p53 protein expression at 4 uM after 24 hrs by Western blotting analysis. Type of series: functional, cell-based.
Series [6] has as its system HUVEC. Nature of the series: Cytotoxicity against HUVEC assessed as cell viability at 1 uM after 6 hrs by MTT assay. The format is cell-based. The settings on record: human. In short, it runs like this: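 HUVEC at 10,000 cells/well exposed for 6 h across 0.5–32 µM; percent viability plotted, etoposide as standard. Triplicates, Student t-test.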
In general terms: Tetrazolium dyes change colour on reduction, which living cells bring about.

The test system of a further series is MDA-MB-231. The series is described as follows: Cytotoxicity against human MDA-MB-231 cells assessed as cell viability at 0.5 to 32 uM after 24 hrs by MTT assay. Type of series: functional, cell-based. Summed up:
(§1)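 Cells seeded at 10,000/well, incubated overnight, then exposed 24 h to 0.5–32 µM, etoposide as standard. MTT added, 2 h at 37 °C; formazan solubilised in extraction buffer, OD read at 570 nm; percent viability determined. Triplicates, Student t-test.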

Series [7] deals with MCF7. The series is described as follows: Cell cycle arrest in human MCF7 cells assessed as accumulation at G1 phase at 4 uM after 24 hrs by propidium iodide staining-based flow cytometric analysis (reference value: 77%). The format is functional.
Series [8] relates to MCF7. Nature of the series: Antimitotic activity in human MCF7 cells assessed as upregulation of cyclin B1 protein expression at 4 uM after 24 hrs by Western blotting analysis. The format is functional, cell-based.
In series [9] the test system is MCF7. Nature of the series: Induction of apoptosis in human MCF7 cells assessed as upregulation of cytochrome-c protein expression in cytosol at 4 uM after 24 hrs by Western blotting analysis. The format is functional, cell-based.
Series [10] deals with MCF7. The series is described as follows: Antiangiogenic activity in human MCF7 cells assessed as downregulation of ERK1/2 protein expression at 4 uM after 24 hrs by Western blotting analysis. Type of series: functional, cell-based.
In series [11] the test system is MCF7. Nature of the series: Antiangiogenic activity in human MCF7 cells assessed as effect on AKT1 protein expression at 4 uM after 24 hrs by Western blotting analysis. Type of series: functional, cell-based.
The subject of series [12] is MCF7. The series is described as follows: Antiinvasive activity in human MCF7 cells assessed as downregulation of alphaVbeta3 integrin protein expression at 4 uM after 24 hrs by Western blot analysis. The format is functional, cell-based.
Series [13] relates to MCF7. The series is described as follows: Disruption of mitochondrial membrane potential in human MCF7 cells at 4 uM after 24 hrs by JC-1 dye-based fluorescence assay. The format is functional, cell-based. Summed up:
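MCF-7 cells exposed 24 h at 4 µM, etoposide as reference, then stained with 2.5 µM JC-1 for 20 min at room temperature. Fluorescence imaging: red J-aggregates indicate intact potential, green monomers indicate loss, read as red-to-green shift.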

For series [14], the system named is HUVEC. The series is described as follows: Antiangiogenic activity in HUVEC assessed as inhibition of VEGF-A-induced tube formation at 1 uM after 6 hrs by inverted microscopic analysis. The format is functional, cell-based. The settings on record: Homo sapiens. In short, it runs like this:
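HUVEC (ECM medium, 5% FBS, 1% ECGS) seeded at 5×10^3 cells/well on EC matrix solidified at 37 °C, grown 12 h in endothelial growth media, then treated at 1 µM final for about 6 h. Tube formation examined by inverted microscopy. Etoposide as reference.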

The subject of series [15] is MCF7. Nature of the series: Antiangiogenic activity in human MCF7 cells assessed as downregulation of STAT3 protein expression at 4 uM after 24 hrs by Western blotting analysis. The format is functional, cell-based.
The subject of series [16] is MCF7. Nature of the series: Cell cycle arrest in human MCF7 cells assessed as accumulation at G2/M phase at 4 uM after 24 hrs by propidium iodide staining-based flow cytometric analysis (reference value: 15%). The format is functional. (A flow cytometer gives signals particle by particle.)
Series [17] has as its system MCF7. The series is described as follows: Induction of apoptosis in human MCF7 cells assessed as upregulation of caspase-9 protein expression at 4 uM after 24 hrs by Western blotting analysis. The format is functional, cell-based.
For series [18], the system named is MCF7. Nature of the series: Cytotoxicity against human MCF7 cells assessed as cell viability at 0.5 to 32 uM after 24 hrs by MTT assay. Type of series: functional, cell-based. In short, it runs like this:
as §1

The test system of series [19] is MCF7. The series is described as follows: Antiangiogenic activity in human MCF7 cells assessed as downregulation of phosphorylated ERK1/2 protein expression at 4 uM after 24 hrs by Western blotting analysis. Type of series: functional, cell-based.
Series [20] relates to MCF7. Nature of the series: Antimitotic activity in human MCF7 cells assessed as downregulation of Cdk1 protein expression at 4 uM after 24 hrs by Western blotting analysis. The format is functional, cell-based.
The subject of series [21] is MCF7. Nature of the series: Antiangiogenic activity in human MCF7 cells assessed as upregulation of STAT1 protein expression at 4 uM after 24 hrs by Western blotting analysis. The format is functional, cell-based.
For the next series, the system named is PANC-1. Nature of the series: Cytotoxicity against human PANC1 cells assessed as cell viability at 0.5 to 32 uM after 24 hrs by MTT assay. The format is functional, cell-based. Summed up: as §1

Each structure is given as a SMILES string. Activity calls are given as the source filed them. No cut-off for these calls is given here.

For `COc1cc([C@@H]2c3cc4c(cc3[C@@H](NC(=O)CCCCCOc3ccc5nc(C)n(-c6ccc(Cl)c(Cl)c6)c(=O)c5c3)[C@H]3COC(=O)[C@H]23)OCO4)cc(OC)c1OC`, the Activity in the series with MCF7 [1] is listed as 10%; in the series on MCF7 [4] it was 5%; in the series with HUVEC [6], “Non-toxic”; in the series with MCF7 [7], 45%; in the series on MCF7 [16] it was 40%. In addition, the outcome in the series with MCF7 [2], in the series with MCF7 [3], in the series with MCF7 [5], in the series on MDA-MB-231, in the series with MCF7 [8] and in the series on MCF7 [9] was Active. For the same molecule, the result in the series on MCF7 [10], in the series with MCF7 [12], in the series with MCF7 [13], in the series with MCF7 [15], in the series with MCF7 [17] and in the series with MCF7 [18] was Active. The result in the series with MCF7 [19], with MCF7 [20], in the series with MCF7 [21] and in the series on PANC-1 was Active. Besides, in the series with MCF7 [11], the outcome was inactive. In addition, the inhibition entry in the series on HUVEC [14] is “Active”.
